# Test results: ChEMBL document CHEMBL2202967, “Synthesis, characterization and biological evaluation of ureidofibrate-like derivatives endowed with peroxisome proliferator-activated receptor activity” (J Med Chem, 2012)
# Activity calls are given as the source filed them. The rule behind the calls is not given here.
# How the values were obtained:
# HCT-15 [1] = test: Antitumor activity against human HCT15 cells assessed as inhibition of cell proliferation after 2 days by MTT assay; assay type: functional, cell-based; settings: HCT-15, 48 h
# Summary of the method: (§1)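 MTT assay with 10,000 cells/well seeded on day 1. Ligands added on day 2 at 1, 5, 10, 50 and 100 μM, from 20 mM DMSO stocks, for 1 or 2 days. Six replicate wells per drug, untreated control column. IC50 is the concentration giving 0.5 fraction affected versus untreated controls, taken from dose–effect curves. Each experiment in triplicate.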
# LoVo [2] = test: Antitumor activity against human LoVo cells assessed as inhibition of cell proliferation after 1 day by MTT assay; assay type: functional, cell-based; settings: 24 h; summary of the method: as §1
# HT-29 [3] = test: Antitumor activity against human HT-29 cells assessed as inhibition of cell proliferation after 1 day by MTT assay; assay type: functional, cell-based; settings: HT-29, 24 h; summary of the method: as §1
# HCT-15 [4] = test: Antitumor activity against human HCT15 cells assessed as inhibition of cell proliferation after 1 day by MTT assay; assay type: functional, cell-based; settings: HCT-15, 24 h; summary of the method: as §1
# HT-29 [5] = test: Induction of apoptosis in human HT-29 cells at IC50 by Annexin V-FITC/propidium iodide staining based flow cytometry; assay type: functional, cell-based; settings: TDE = time-dependent effect
# LoVo [6] = test: Antitumor activity against human LoVo cells assessed as inhibition of cell proliferation after 2 days by MTT assay; assay type: functional, cell-based; settings: 48 h; summary of the method: as §1
# HT-29 [7] = test: Antitumor activity against human HT-29 cells assessed as inhibition of cell proliferation after 2 days by MTT assay; assay type: functional, cell-based; settings: HT-29, 48 h; summary of the method: as §1
# [8] = target: T1, Peroxisome proliferator-activated receptor alpha (Homo sapiens, UniProt Q07869); test: Agonist activity at human GAL4-fused PPARalpha ligand binding domain expressed in HepG2 cells after 20 hrs by luciferase reporter gene transactivation assay; assay type: cell-based
# T1 sequence (Q07869 whole entry): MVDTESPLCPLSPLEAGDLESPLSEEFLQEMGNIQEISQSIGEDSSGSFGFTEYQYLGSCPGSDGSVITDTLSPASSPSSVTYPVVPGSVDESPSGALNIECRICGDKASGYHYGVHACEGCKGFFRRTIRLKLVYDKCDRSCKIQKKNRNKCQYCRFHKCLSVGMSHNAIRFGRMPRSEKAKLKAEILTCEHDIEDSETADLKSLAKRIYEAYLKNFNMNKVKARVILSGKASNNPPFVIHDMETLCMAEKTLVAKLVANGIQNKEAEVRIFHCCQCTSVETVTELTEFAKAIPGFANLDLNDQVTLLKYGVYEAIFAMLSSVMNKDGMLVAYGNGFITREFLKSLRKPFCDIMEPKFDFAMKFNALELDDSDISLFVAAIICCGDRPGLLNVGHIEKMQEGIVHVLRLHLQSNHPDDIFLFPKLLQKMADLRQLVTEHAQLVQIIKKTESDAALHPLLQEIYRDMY
# Summary of the method: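 HepG2 cells in MEM with 10% heat-inactivated FBS, seeded at 10⁵ cells/well and transfected after 24 h by calcium phosphate. Plasmids: Gal4-PPARα LBD (30 ng), pGal5TKpGL3 luciferase reporter (100 ng) and pCMVβgal (250 ng). Ligands added 4 h post-transfection, for 20 h, in triplicate. Luciferase read in cell extracts, with β-galactosidase activity measured alongside; experiments repeated at least twice.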
# [9] = target: T2, Peroxisome proliferator-activated receptor delta (Homo sapiens, UniProt Q03181); test: Agonist activity at human GAL4-fused PPARdelta ligand binding domain expressed in COS-1 cells after 20 hrs by luciferase reporter gene transactivation assay; assay type: cell-based
# T2 sequence (Q03181 whole entry): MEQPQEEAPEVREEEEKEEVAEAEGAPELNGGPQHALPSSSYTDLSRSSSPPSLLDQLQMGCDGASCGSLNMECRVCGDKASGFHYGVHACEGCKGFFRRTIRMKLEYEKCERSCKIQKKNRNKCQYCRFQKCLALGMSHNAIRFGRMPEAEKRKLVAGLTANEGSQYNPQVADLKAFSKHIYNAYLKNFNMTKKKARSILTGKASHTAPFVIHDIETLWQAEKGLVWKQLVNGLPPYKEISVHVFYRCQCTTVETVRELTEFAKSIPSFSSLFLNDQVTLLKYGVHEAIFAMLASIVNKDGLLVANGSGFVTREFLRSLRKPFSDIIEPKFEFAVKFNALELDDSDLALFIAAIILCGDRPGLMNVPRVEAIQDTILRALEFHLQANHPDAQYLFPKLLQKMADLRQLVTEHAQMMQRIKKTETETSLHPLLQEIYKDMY
# [10] = target: T3, Peroxisome proliferator-activated receptor gamma (Homo sapiens, UniProt P37231); test: Agonist activity at human GAL4-fused PPARgamma ligand binding domain expressed in HepG2 cells after 20 hrs by luciferase reporter gene transactivation assay; assay type: cell-based
# T3 sequence (P37231 whole entry): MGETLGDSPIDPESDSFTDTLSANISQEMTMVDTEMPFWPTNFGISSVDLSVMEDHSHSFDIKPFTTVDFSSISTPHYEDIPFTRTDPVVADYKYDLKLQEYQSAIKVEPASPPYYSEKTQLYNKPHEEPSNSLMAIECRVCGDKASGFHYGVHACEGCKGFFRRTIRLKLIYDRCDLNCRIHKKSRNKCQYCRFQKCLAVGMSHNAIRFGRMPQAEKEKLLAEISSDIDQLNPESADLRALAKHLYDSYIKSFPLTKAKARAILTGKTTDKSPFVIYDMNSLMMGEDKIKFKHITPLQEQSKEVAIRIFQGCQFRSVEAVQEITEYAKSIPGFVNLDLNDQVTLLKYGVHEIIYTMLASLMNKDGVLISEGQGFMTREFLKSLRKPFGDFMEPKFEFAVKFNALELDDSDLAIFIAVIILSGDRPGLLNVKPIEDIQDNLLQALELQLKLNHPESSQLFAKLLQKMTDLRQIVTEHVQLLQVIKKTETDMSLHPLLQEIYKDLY
# [11] = target: T4, Peroxisome proliferator-activated receptor alpha (Homo sapiens) (UniProt Q07869); test: Agonist activity at human GAL4-fused PPARalpha ligand binding domain expressed in HepG2 cells after 20 hrs by luciferase reporter gene transactivation assay relative to WY14643; assay type: cell-based
# T4 sequence (whole entry): T1 sequence (Q07869 whole entry)
# Summary of the method: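 GAL4-human PPARα LBD chimera (30 ng) with Gal5-TK luciferase reporter (100 ng) and pCMVβgal (250 ng), calcium-phosphate transfected into HepG2 (MEM, 10% FBS) seeded 10⁵ cells/well. Ligands added 4 h post-transfection for 20 h, in triplicate. Luciferase read in cell extracts, normalised to β-galactosidase activity. Experiments repeated at least twice.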
# [12] = target: T5, Peroxisome proliferator-activated receptor gamma (Homo sapiens) (UniProt P37231); settings: BL21-DE3
# T5 sequence (whole entry): T3 sequence (P37231 whole entry)
# [13] = target: T3, Peroxisome proliferator-activated receptor gamma; test: Binding affinity to PPARgamma ligand binding domain by isothermal titration calorimetry
# Mus musculus [14] = test: Induction of PPARalpha-mediated upregulation of Acox1 mRNA expression in liver of high fat diet fed-induced obesity and insulin resistance C57Bl/6J mouse model at 100 mg/kg/day, po administered once daily for 2 weeks by real time qPCR analysis; assay type: functional, organism-based
# Summary of the method: (§2)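 Livers came from mice fed a high-fat diet for 16 weeks, then gavaged once daily for 2 weeks in 0.5% hypromellose, and were snap-frozen at sacrifice. Total RNA was extracted with Trizol and cleaned up on RNeasy columns. 1 μg RNA was used for mRNA quantitation.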
# Mus musculus [15] = test: Increase in liver weight in high fat diet fed-induced obesity and insulin resistance C57Bl/6J mouse model at 100 mg/kg/day, po administered once daily for 2 weeks; assay type: functional, organism-based
# Mus musculus [16] = test: Induction of PPARalpha-mediated upregulation of Acadm mRNA expression in liver of high fat diet fed-induced obesity and insulin resistance C57Bl/6J mouse model at 100 mg/kg/day, po administered once daily for 2 weeks by real time qPCR analysis; assay type: functional, organism-based; summary of the method: as §2
# Mus musculus [17] = test: Induction of PPARalpha-mediated upregulation of Acadl mRNA expression in liver of high fat diet fed-induced obesity and insulin resistance C57Bl/6J mouse model at 100 mg/kg/day, po administered once daily for 2 weeks by real time qPCR analysis; assay type: functional, organism-based; summary of the method: as §2
# [18] = Solubility of the compound in HEPES buffer; assay type: physicochemical
# Mus musculus [19] = test: Reduction of body weight in high fat diet fed-induced obesity and insulin resistance C57Bl/6J mouse model at 10 mg/kg/day, po administered once daily for 2 weeks relative to control; assay type: functional
# Summary of the method: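 Male C57Bl/6J mice, 6 weeks old, on high-fat diet for 16 weeks. Then dosed once daily for 2 weeks by oral gavage in 0.5% hypromellose; doses chosen in a preliminary dose-finding study. Body weight measured at end of treatment versus HFD controls, 6 mice per group.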
# Mus musculus [20] = test: Reduction of visceral fat weight in high fat diet fed-induced obesity and insulin resistance C57Bl/6J mouse model at 10 mg/kg/day, po administered once daily for 2 weeks measured on day 12 by in vivo magnetic resonance imaging analysis; assay type: functional, organism-based
# Summary of the method: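 Mice fed a high-fat diet for 16 weeks were gavaged daily for 2 weeks in 0.5% hypromellose. Under 1% isoflurane they were scanned at 4.7 T with sixteen 1 mm axial T1-weighted slices from kidneys to bladder. Visceral fat was expressed as percentage of total image area, 3 mice per group.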
EC50 ([9]; read-out: EC50) [nM],Emax [11],EC50 ([8]; read-out: EC50) [nM],EC50 ([10]; read-out: EC50) [nM],Kd [13] [nM],Compound,EC50 ([8]; hepg2),other results
–,–,–,–,–,Cc1c(C)c2c(c(C)c1O)CCC(C)(COc1ccc(CC3SC(=O)NC3=O)cc1)O2 (centres undefined) [TROGLITAZONE],–,IC50 (HCT-15 [1]): 50900 nM; IC50 (LoVo [2]): > 100000 nM; IC50 (HT-29 [3]): > 100000 nM; IC50 (HCT-15 [4]): > 100000 nM; Activity (HT-29 [5]): tde; IC50 (LoVo [6]): 65000 nM; IC50 (HT-29 [7]): 50000 nM
130,93%,25,150,1500,CCCCCCCN(CCc1ccc(O[C@H](C)C(=O)O)cc1)c1nc2ccccc2o1,–,deltaT [12]: 2 °C
–,–,–,–,–,CC(C)OC(=O)C(C)(C)Oc1ccc(C(=O)c2ccc(Cl)cc2)cc1,–,Activity (Mus musculus [14]): Active; Activity (Mus musculus [15]): Active; Activity (Mus musculus [16]): Active; Activity (Mus musculus [17]): Active
570,87%,122,800,7700,CCCCCCCN(CCc1ccc(OCC(=O)O)cc1)c1nc2ccccc2o1,–,–
–,–,–,–,–,Cc1cccc(Nc2cc(Cl)nc(SCC(=O)O)n2)c1C [PIRINIXIC ACID],–,EC50 ([10]; hepg2): Not Active
850,78%,620,2300,3300,CCCCCCCN(CCc1ccc(O[C@@H](C)C(=O)O)cc1)c1nc2ccccc2o1,–,deltaT [12]: 2 °C

Compound,EC50 ([9]; read-out: EC50) [nM],Emax [11],EC50 ([8]; read-out: EC50) [nM],EC50 ([10]; read-out: EC50) [nM],Kd [13] [nM],EC50 ([8]; hepg2),other results
CCCc1c(OCCCOc2ccc(OCC(=O)O)cc2)ccc(C(C)=O)c1O,21,–,–,–,–,Not Active,EC50 ([10]; hepg2): Not Active
CCCCCCCN(CCc1ccc(O[C@@H](Cc2ccccc2)C(=O)O)cc1)c1nc2ccccc2o1.NC1CCCCC1,–,–,–,1700,–,Not Active,EC50 ([9]; cos-1): Not Active; solubility [18]: Insoluble
CN(CCOc1ccc(CC2SC(=O)NC2=O)cc1)c1ccccn1 (centres undefined) [ROSIGLITAZONE],–,inactive,–,–,–,Not Active,inhibition (Mus musculus [19]): inactive; inhibition (Mus musculus [20]): inactive
CCCCCCCN(CCc1ccc(O[C@H](Cc2ccccc2)C(=O)O)cc1)c1nc2ccccc2o1.NC1CCCCC1,–,–,1720,2700,–,–,EC50 ([9]; cos-1): Not Active; solubility [18]: Insoluble
